Laboratory results taken from ChEMBL document CHEMBL3792358, “Computer-aided identification of new histone deacetylase 6 selective inhibitor with anti-sepsis activity” (Eur J Med Chem, 2016).
Active and inactive are the calls of the source. The calls are words filed in the database; no cut-off is given here.

Assays:
[1] = molecular target: Histone deacetylase 3/Nuclear receptor corepressor 2 (HDAC3/NCoR2) (Homo sapiens, UniProt O15379); format: cell-based
[2] = system: Mus musculus; assay: Antiinflammatory activity in ICR mouse model of LPS-induced endotoxemia assessed as inhibition of LPS-induced IL-6 mRNA expression in liver at 10 mg/kg, ip administered 2 hrs before and immediately after LPS injection by RT-PCR method; format: functional, organism-based
How it was run: (§1)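 Male ICR mice (27–29 g) given LPS; drug i.p. in 5% DMSO/saline 2 h before and immediately after LPS. Liver collected 6 h after LPS. Total RNA extracted and reverse-transcribed to cDNA; TNF-α and IL-6 mRNA measured by real-time RT-PCR relative to vehicle control.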

[3] = molecular target: T1, Histone deacetylase 1 (Homo sapiens, UniProt Q13547); assay: Inhibition of full length human recombinant C-terminal FLAG-His-tagged HDAC1 (1 to 482 residues) expressed in Sf21 cells using RHK-K(Ac)-AMC as substrate incubated for 60 mins by fluorescence assay
[4] = molecular target: Histone deacetylase 9 (Homo sapiens, UniProt Q9UKV0); assay: Inhibition of human recombinant HDAC9 using trifluoroacetyl lysine as substrate
[5] = molecular target: T2, Protein deacetylase HDAC6 (Homo sapiens, UniProt Q9UBN7); assay: Inhibition of recombinant human HDAC6 using Fluor de Lys-SIRT1 as substrate incubated for 15 mins by fluorescence assay
T2 sequence (Q9UBN7 whole entry): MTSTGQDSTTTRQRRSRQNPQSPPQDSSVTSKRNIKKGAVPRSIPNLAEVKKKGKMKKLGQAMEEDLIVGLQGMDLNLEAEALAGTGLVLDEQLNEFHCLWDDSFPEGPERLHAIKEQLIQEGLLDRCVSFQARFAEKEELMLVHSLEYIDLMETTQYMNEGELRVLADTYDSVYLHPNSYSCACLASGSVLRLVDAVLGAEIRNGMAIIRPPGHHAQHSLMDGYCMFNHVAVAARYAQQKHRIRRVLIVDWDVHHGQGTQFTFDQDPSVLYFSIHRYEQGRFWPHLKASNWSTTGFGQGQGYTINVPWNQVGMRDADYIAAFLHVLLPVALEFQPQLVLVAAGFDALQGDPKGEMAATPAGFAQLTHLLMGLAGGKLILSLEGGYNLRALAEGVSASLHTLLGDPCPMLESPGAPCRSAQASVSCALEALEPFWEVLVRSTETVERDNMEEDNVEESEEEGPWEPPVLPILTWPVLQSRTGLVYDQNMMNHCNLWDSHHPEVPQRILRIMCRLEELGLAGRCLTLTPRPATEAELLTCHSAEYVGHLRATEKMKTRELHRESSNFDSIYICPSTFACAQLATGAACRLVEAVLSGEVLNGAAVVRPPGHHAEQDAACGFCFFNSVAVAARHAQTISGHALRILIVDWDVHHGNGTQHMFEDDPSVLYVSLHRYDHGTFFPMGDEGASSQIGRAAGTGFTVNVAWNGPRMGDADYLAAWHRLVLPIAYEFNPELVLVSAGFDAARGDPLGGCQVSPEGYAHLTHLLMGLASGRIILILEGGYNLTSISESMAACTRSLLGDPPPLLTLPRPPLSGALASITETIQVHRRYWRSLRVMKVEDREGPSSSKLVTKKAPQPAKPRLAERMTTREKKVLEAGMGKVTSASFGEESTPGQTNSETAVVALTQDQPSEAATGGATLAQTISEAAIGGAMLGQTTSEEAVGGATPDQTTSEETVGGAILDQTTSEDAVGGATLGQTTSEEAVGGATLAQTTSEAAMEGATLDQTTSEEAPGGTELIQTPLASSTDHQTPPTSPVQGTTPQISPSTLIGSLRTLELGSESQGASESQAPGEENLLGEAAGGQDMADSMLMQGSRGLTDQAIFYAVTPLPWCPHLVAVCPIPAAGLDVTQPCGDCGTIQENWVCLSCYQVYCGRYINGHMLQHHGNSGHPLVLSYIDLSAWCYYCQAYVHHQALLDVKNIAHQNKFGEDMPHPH

[6] = system: RAW264.7; assay: Antiinflammatory activity in mouse RAW264.7 cells assessed as inhibition of LPS-induced IL-6 production at 0.5 to 2.5 uM relative to control; format: functional
[7] = molecular target: T3, Polyamine deacetylase HDAC10 (Homo sapiens, UniProt Q969S8); assay: Inhibition of human recombinant HDAC10 using RHK-K(Ac)-AMC as substrate
T3 sequence (Q969S8 whole entry): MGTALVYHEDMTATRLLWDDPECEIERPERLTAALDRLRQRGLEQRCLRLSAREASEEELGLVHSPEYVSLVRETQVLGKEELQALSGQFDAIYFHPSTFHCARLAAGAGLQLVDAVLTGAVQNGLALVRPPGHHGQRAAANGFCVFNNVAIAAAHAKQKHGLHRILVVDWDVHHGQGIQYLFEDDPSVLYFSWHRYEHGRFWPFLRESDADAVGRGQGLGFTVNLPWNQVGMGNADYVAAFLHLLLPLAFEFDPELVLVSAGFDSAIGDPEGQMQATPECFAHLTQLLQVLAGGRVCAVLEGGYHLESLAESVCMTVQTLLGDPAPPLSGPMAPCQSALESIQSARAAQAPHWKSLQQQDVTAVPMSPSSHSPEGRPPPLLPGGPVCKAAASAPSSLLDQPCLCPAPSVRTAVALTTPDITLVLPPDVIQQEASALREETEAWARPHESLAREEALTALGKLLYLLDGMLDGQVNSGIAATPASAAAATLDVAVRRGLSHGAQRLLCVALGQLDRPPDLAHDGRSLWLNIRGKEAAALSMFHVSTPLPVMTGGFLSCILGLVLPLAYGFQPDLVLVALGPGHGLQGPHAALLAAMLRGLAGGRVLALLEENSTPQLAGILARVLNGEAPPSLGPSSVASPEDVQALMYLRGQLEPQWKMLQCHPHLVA

[8] = molecular target: Histone deacetylase 2 (Homo sapiens, UniProt Q92769); assay: Inhibition of full length human recombinant C-terminal GST-tagged HDAC2 (1 to 488 residues) expressed in insect cells using RHK-K(Ac)-AMC as substrate incubated for 60 mins by fluorescence assay
[9] = system: RAW264.7; assay: Antiinflammatory activity in mouse RAW264.7 cells assessed as inhibition of LPS-induced NO production at 0.5 to 2.5 uM relative to control; format: functional
[10] = molecular target: T4, Histone deacetylase 7 (Homo sapiens, UniProt Q8WUI4); assay: Inhibition of human recombinant N-terminal GST-tagged HDAC7 (518 to 991 residues) expressed in insect cells using Boc-K(TFA)-AMC as substrate incubated for 60 mins by fluorescence assay
T4 sequence (Q8WUI4 whole entry): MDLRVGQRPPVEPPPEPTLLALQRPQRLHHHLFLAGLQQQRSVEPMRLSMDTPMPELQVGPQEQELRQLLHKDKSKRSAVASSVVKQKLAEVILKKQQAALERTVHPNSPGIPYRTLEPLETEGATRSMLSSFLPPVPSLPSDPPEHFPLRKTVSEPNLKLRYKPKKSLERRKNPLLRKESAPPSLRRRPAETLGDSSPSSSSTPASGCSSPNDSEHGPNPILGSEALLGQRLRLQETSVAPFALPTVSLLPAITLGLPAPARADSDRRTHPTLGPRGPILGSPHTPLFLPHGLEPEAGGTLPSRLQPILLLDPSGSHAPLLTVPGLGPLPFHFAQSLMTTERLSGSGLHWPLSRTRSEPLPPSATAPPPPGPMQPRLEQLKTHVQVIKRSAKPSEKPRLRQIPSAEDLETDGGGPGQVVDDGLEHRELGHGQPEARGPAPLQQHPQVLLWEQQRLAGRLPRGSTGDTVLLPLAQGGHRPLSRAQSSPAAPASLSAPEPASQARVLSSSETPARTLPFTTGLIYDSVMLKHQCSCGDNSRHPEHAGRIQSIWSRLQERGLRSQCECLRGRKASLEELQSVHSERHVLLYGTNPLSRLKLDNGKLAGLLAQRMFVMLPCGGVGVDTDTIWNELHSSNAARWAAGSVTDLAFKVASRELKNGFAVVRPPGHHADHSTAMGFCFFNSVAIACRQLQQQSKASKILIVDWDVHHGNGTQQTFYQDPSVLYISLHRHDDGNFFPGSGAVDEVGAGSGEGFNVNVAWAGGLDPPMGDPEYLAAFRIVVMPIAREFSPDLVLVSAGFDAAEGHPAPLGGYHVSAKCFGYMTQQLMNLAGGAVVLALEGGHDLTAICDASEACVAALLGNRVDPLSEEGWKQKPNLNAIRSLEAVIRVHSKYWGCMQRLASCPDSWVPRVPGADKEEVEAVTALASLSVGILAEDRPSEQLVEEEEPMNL

[11] = system: Mus musculus; assay: Anti-sepsis activity in ICR mouse model of LPS-induced endotoxemia assessed as increase in survival rate at 20 mg/kg, ip administered 2 hrs before and immediately after LPS injection measured up to 10 days; format: functional
How it was run: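 Male ICR mice (27–29 g), LPS from E. coli O111:B4. Dosing was i.p. in vehicle (5% DMSO in saline) at 5, 10 or 20 mg/kg, given 2 h before and immediately after LPS. Groups were vehicle control, LPS, and LPS plus drug. Survival was followed up to 10 days and compared by log-rank analysis.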

[12] = molecular target: Histone deacetylase 4 (Homo sapiens, UniProt P56524); assay: Inhibition of human recombinant N-terminal GST-tagged C-terminal His-tagged HDAC4 (627 to 1084 residues) expressed in insect cells using Boc-K(TFA)-AMC as substrate incubated for 60 mins by fluorescence assay
[13] = molecular target: Histone deacetylase; format: cell-based, Homo sapiens; conditions: hela
[14] = molecular target: Histone deacetylase 5 (Homo sapiens, UniProt Q9UQL6); assay: Inhibition of human recombinant C-terminal His-tagged HDAC5 (657 to 1123 residues) expressed in insect cells using Boc-K(TFA)-AMC as substrate incubated for 60 mins by fluorescence assay
[15] = molecular target: T1, Histone deacetylase 1
[16] = molecular target: T5, Histone deacetylase 8 (Homo sapiens, UniProt Q9BY41); assay: Inhibition of human recombinant C-terminal His-tagged HDAC8 (1 to 377 residues) expressed in insect cells using RHK-K(Ac)-K(Ac)-AMC as substrate incubated for 60 mins by fluorescence assay
T5 sequence (Q9BY41 whole entry): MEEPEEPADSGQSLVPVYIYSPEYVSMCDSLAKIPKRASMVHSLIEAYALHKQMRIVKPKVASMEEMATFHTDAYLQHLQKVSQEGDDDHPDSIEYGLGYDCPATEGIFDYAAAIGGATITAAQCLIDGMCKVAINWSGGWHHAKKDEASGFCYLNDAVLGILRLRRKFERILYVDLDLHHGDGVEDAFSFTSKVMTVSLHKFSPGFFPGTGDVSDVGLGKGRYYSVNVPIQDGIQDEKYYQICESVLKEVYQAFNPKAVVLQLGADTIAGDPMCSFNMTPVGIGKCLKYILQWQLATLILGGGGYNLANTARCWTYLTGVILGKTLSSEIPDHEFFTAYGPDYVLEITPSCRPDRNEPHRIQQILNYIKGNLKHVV

[17] = molecular target: T1, Histone deacetylase 1; conditions: HeLa, 10 uM
[18] = molecular target: T6, Histone deacetylase 11 (Homo sapiens, UniProt Q96DB2); assay: Inhibition of human recombinant N-terminal His-tagged HDAC11 (1 to 347 residues) expressed in insect cells/baculovirus expression system using RHK-K(Ac)-AMC as substrate by fluorescence assay
T6 sequence (Q96DB2 whole entry): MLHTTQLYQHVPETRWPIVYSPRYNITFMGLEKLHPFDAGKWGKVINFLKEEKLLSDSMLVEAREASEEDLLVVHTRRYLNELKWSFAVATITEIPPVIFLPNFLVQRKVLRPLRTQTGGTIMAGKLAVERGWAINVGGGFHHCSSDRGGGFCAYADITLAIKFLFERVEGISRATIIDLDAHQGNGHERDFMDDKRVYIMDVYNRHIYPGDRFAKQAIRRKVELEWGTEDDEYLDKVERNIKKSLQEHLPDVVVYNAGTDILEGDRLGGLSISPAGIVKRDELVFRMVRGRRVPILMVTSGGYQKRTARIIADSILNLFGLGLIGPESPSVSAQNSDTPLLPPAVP

[19] = molecular target: Histone deacetylase; assay: Inhibition of HDAC in human HeLa cells using Boc-acetyl-lysine-AMC as substrate incubated for 24 hrs by fluorometric assay; format: cell-based
[20] = molecular target: T2, Protein deacetylase HDAC6; assay: Inhibition of full length human recombinant N-terminal GST-tagged HDAC6 (1 to 1215 residues) expressed in sf9 cells using RHK-K(Ac)-AMC as substrate incubated for 90 mins by fluorescence assay
[21] = system: HeLa; assay: Cytotoxicity against human HeLa cells by MTS assay; format: cell-based
[22] = system: Mus musculus; assay: Antiinflammatory activity in ICR mouse model of LPS-induced endotoxemia assessed as inhibition of LPS-induced TNF-alpha mRNA expression in liver at 10 mg/kg, ip administered 2 hrs before and immediately after LPS injection by RT-PCR method; format: functional, organism-based
How it was run: as §1

[23] = system: RAW264.7; assay: Antiinflammatory activity in mouse RAW264.7 cells assessed as inhibition of LPS-induced TNF-alpha production at 0.5 to 2.5 uM relative to control; format: functional
[24] = molecular target: Histone deacetylase (Homo sapiens) (UniProt Q13547+O15379+Q9UBN7+Q92769+Q9UQL6+Q8WUI4+Q9BY41+Q96DB2+P56524+Q9UKV0+Q969S8); assay: Competitive inhibition of HDAC in human HeLa cells using Boc-acetyl-lysine-AMC as substrate at 25 to 50 uM incubated for 30 mins in dark by Lineweaver-Burk plot analysis; format: cell-based

T1 sequence (Q13547 whole entry, the tested form may be a part): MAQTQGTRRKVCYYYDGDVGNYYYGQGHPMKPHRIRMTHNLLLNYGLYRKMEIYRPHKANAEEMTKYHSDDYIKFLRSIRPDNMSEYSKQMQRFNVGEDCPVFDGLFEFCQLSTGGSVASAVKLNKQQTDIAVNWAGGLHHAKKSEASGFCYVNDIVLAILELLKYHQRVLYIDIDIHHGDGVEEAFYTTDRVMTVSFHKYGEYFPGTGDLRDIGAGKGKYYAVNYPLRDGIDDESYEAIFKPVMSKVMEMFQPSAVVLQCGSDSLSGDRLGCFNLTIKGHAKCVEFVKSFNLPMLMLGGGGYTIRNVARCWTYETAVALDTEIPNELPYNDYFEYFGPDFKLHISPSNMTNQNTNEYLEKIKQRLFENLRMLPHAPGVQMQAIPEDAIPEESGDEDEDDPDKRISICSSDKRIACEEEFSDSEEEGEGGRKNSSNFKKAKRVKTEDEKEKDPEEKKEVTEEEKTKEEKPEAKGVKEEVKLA
Sequence of Histone deacetylase 5 (Q9UQL6 whole entry, the tested form may be a part): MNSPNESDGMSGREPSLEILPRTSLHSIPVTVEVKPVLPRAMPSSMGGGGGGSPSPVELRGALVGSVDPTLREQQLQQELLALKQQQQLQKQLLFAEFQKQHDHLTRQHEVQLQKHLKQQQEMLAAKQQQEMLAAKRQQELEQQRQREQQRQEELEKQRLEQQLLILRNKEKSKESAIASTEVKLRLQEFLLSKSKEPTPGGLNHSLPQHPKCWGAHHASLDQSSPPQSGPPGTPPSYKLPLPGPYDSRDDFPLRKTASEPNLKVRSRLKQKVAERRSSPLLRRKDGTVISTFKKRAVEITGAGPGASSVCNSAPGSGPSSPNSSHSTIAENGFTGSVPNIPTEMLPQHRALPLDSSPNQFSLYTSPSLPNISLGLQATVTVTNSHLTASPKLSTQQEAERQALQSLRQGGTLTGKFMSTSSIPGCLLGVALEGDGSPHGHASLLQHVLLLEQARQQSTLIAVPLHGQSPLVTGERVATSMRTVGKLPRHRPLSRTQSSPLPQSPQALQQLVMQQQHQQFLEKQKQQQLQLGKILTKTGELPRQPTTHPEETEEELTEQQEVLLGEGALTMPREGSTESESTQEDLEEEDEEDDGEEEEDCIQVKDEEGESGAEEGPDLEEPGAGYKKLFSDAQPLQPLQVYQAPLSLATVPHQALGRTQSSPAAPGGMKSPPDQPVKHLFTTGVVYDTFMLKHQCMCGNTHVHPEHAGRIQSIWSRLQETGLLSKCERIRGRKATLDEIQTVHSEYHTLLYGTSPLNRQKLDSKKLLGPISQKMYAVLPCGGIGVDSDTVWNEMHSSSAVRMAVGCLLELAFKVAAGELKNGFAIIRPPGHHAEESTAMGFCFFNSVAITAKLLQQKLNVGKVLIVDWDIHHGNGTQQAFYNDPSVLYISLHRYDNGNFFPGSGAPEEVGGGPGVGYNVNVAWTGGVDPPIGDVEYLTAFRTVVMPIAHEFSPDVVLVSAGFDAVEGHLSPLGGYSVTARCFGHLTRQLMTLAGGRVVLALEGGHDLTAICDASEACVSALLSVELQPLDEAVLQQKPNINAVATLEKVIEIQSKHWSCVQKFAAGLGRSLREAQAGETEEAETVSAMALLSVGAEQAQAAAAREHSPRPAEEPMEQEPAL
Sequence of Histone deacetylase 2 (Q92769 whole entry, the tested form may be a part): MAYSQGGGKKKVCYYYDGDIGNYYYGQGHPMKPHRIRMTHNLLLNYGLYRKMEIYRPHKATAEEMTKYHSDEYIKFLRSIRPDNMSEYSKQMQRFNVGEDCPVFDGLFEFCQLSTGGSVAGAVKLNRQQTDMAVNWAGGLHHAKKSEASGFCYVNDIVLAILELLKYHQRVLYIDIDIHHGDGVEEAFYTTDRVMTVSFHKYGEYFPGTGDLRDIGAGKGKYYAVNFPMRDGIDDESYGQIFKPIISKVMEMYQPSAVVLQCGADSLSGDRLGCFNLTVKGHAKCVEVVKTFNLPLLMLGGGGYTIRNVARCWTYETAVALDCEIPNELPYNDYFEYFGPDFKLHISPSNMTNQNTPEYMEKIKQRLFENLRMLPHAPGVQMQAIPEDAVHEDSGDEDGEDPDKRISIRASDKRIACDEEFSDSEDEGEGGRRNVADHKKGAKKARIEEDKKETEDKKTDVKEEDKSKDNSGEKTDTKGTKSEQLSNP
Sequence of Histone deacetylase 4 (P56524 whole entry, the tested form may be a part): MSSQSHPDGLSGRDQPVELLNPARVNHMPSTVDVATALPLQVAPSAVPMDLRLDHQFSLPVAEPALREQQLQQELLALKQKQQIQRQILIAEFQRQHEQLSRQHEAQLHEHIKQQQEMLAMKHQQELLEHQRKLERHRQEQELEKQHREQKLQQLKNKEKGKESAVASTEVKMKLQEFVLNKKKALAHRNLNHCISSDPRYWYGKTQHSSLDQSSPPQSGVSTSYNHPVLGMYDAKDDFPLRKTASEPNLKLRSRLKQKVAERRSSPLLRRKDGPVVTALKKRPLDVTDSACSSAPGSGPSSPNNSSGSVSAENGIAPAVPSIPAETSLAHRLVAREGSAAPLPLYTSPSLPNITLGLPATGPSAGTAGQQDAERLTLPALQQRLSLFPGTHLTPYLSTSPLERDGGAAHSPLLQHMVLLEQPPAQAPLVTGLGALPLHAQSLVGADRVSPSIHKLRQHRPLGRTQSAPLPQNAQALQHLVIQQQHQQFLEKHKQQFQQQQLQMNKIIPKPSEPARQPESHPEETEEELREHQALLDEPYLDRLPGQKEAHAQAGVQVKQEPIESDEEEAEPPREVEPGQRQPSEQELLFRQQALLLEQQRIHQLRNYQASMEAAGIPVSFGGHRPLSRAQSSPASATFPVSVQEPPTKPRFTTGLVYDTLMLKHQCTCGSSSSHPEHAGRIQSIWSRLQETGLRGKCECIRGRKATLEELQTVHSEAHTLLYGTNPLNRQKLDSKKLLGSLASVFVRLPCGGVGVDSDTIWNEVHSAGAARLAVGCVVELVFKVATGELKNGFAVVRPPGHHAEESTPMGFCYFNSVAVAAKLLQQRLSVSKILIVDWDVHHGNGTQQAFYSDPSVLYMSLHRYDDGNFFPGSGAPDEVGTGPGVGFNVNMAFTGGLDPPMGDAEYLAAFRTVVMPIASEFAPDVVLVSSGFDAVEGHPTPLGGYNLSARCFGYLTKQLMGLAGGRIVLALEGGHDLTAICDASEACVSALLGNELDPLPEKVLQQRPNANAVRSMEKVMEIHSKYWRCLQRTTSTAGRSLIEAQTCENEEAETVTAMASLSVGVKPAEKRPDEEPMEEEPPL
Sequence of Histone deacetylase 9 (Q9UKV0 whole entry): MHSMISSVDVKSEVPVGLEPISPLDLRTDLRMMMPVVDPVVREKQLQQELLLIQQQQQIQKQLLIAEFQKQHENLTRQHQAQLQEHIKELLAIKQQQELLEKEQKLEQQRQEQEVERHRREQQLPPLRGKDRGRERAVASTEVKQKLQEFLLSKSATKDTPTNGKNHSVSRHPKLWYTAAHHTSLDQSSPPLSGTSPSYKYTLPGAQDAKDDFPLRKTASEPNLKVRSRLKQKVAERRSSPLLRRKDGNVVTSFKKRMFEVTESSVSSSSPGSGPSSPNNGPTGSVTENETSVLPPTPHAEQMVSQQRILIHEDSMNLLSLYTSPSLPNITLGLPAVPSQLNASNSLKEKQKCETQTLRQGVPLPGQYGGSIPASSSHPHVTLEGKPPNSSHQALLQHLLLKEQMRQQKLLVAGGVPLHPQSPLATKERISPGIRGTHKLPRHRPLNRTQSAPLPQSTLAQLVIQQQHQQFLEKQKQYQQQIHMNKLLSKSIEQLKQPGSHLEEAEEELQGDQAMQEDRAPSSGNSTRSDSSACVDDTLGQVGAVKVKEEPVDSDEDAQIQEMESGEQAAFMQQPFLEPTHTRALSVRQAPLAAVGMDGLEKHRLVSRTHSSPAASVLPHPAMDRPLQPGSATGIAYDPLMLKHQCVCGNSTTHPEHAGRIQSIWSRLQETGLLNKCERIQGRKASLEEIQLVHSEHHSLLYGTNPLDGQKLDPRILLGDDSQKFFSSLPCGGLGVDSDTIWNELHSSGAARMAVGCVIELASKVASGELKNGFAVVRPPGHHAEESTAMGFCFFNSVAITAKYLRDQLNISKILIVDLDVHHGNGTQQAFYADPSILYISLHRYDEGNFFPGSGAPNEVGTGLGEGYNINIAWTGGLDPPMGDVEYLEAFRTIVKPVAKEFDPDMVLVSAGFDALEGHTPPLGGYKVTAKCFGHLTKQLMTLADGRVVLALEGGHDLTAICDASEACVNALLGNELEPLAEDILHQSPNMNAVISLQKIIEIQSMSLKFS

O=C(CCCc1csc(/C=C/c2ccccc2)n1)NO
IC50 [1]: 17.8 µM
inhibition [2]: Active
IC50 [3]: > 10 µM
IC50 [4]: Not Active
IC50 [5]: 0.199 µM
inhibition (INH) [6]: 50%
IC50 [7]: 78.3 µM
IC50 [8]: > 10 µM
inhibition (INH) [9]: 50%
IC50 [10]: Not Active
Activity [11]: 40%
IC50 [12]: 19.7 µM
IC50 [13]: 1.48 µM
IC50 [14]: 26.6 µM
IC50 [15]: 13.8 µM
IC50 [16]: 1.54 µM
inhibition [17]: inactive
IC50 [18]: 32.8 µM
IC50 [19]: 0.37 µM
IC50 [20]: 0.567 µM
IC50 [21]: 52 µM
inhibition [22]: Active
inhibition (INH) [23]: 50%

Cc1ncsc1CCn1cc(NC(=O)CCS/C=C\c2ccccc2)cn1
IC50 [13]: 29.8 µM
inhibition [24]: Active

O=C(CCS/C=C/c1ccccc1)NO
IC50 [13]: 3.7 µM

O=C(CCS/C=C/c1ccccc1)NCCSCc1ccco1
IC50 [13]: 19.18 µM
inhibition [24]: Active
